Laboratory results reported in ChEMBL document CHEMBL4715812, “Zampanolide Binding to Tubulin Indicates Cross-Talk of Taxane Site with Colchicine and Nucleotide Sites” (J Nat Prod, 2018).
Active and inactive are the calls of the source. The rule behind the calls is not given here.

How the values were obtained:
Bos taurus [1] = species: Bos taurus; assay: Binding affinity to calf brain tubulin assessed as compound-protein complex stoichiometry ratio of 1:1 in absence of Mg2+ by spectrofluorometry analysis
Bos taurus [2] = species: Bos taurus; assay: Binding affinity to zampanolide-modified calf brain tubulin
Bos taurus [3] = species: Bos taurus; assay: Binding affinity to zampanolide-modified calf brain tubulin assessed as compound-protein complex stoichiometry ratio of 1:1 in absence of Mg2+ by spectrofluorometry assay
Homo sapiens [4] = species: Homo sapiens; assay: (§1) Covalent modification of GAB-buffer assembled microtubule (unknown origin) assessed as effect on nucleotide binding affinity at E-site by measuring ratio of GTP concentration to tubulin concentration incubated for 30 mins in presence or absence of 1 mM GTP and measured after 20 mins by HPLC analysis (reference value: 1)
In short: (§2)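 Calf-brain tubulin equilibrated in PEDTA (10 mM NaPi, 1 mM EDTA, pH 7.0), with 10% molar excess ligand or DMSO, then supplemented with 3.4 M glycerol, 1 mM EGTA, MgCl2 to 6 mM, and no nucleotide or 1 mM GTP. Assembled 30 min at 37 °C, spun 20 min at 37 °C, pellets washed in warm GAB without GTP. Tubulin measured, nucleotides extracted and quantified by HPLC.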

Homo sapiens [5] = species: Homo sapiens; assay: as §1, with “of GDP” for “of GTP”, “to microtubule” for “to tubulin”; in short: as §2
Homo sapiens [6] = species: Homo sapiens; assay: Binding affinity to stabilized microtubule (unknown origin) at 25 degreeC incubated for 30 mins followed by GTP addition and measured after 30 mins by HPLC analysis; conditions: time 1.0 hrs
In short: (§3)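 Stabilized cross-linked microtubules (0.6 μM) preincubated 30 min, 25 °C with 10% excess zampanolide or DMSO in GAB (3.4 M glycerol, 10 mM NaPi, 1 mM EDTA, 6 mM MgCl2, 0.1 mM GTP, pH 6.7); peloruside 0.1–10 μM added, further 30 min at 25 °C; spun 20 min at 50 000 rpm; supernatant/pellet ligand by reverse-phase HPLC at 205/230 nm; Kb fitted, three independent measurements.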

Bos taurus [7] = species: Bos taurus; assay: (§4) Covalent modification of compound-ligated activated form of calf brain dimeric tubulin assessed as effect on nucleotide binding affinity at E-site by measuring ratio of GTP concentration to tubulin concentration incubated for 1.5 hrs in presence or absence of 10 uM GTP followed by passage through sephadex G25 column by HPLC analysis (reference value: 1.94 +/- 0.03)
In short: (§5)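 40 μM calf-brain tubulin in PEDTA buffer (10 mM NaPi, 1 mM EDTA, pH 7.0) incubated 1.5 h at 25 °C with 10% excess ligand or DMSO. Unbound nucleotide removed on Sephadex G-25 in PEDTA plus 10 μM GTP and […] at 4 °C. Aliquot diluted 20-fold in 10 mM NaPi, 1% SDS, pH 7.0; tubulin and nucleotide quantified, nucleotides by HPLC after extraction.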

Bos taurus [8] = species: Bos taurus; assay: as §4, with “of GDP nucleotide” for “of GTP”, “value: 0.06” for “value: 1.94”; in short: as §5
Bos taurus [9] = species: Bos taurus; assay: Induction of oligomerization of compound-ligated activated form of calf brain tubulin assessed as formation of dimers by measuring sedimentation coefficient at 55 uM incubated for 30 mins in presence of GDP and 3.31 mM Mg2+ by […]
In short: (§6)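 Calf-brain tubulin 50 μM in PEDTA with 55 μM zampanolide or DMSO, 1 mM GDP, 7 mM total (3.31 mM free) Mg2+, plus DTT; incubated 25 °C, 30 min, sedimentation velocity at 40 000 rpm; c(S) by least-squares boundary modelling corrected to water/20 °C; assembled polymer checked by uranyl acetate negative-stain EM.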

Bos taurus [10] = species: Bos taurus; assay: Induction of oligomerization of compound-ligated activated form of calf brain tubulin at 55 uM incubated for 30 mins in presence of 0.1 mM GDP and 0.039 mM Mg2+ by analytical ultracentrifugation
In short: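 Sedimentation velocity of 50 μM tubulin with 55 μM zampanolide or DMSO in PEDTA, 0.1 mM GDP, 1 mM total Mg2+ (0.039 mM free); 25 °C for 30 min, 40 000 rpm; c(S) fitted, corrected to water/20 °C.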

Bos taurus [11] = species: Bos taurus; assay: Induction of oligomerization of compound-ligated activated form of calf brain tubulin assessed as oligomer formation by measuring sedimentation coefficient at 55 uM incubated for 30 mins in presence of GTP/GDP and 0.14 mM Mg2+ by analytical ultracentrifugation
Bos taurus [12] = species: Bos taurus; assay: Induction of oligomerization of compound-ligated activated form of calf brain tubulin assessed as formation of microtubule at 55 uM incubated for 30 mins in presence of GTP and 3 mM Mg2+ by electron micrography analysis
In short: (§7)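 Tubulin 50 μM in PEDTA with 55 μM zampanolide or DMSO and 0.1 mM GTP; Mg2+ 1.5 mM total (0.14 mM free) or 3 mM total (0.77 mM free), free Mg2+ corrected for phosphate, nucleotide, EDTA binding; 25 °C, 30 min, then 40 000 rpm ultracentrifugation; c(S) distributions; negative-stain EM of samples.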

Bos taurus [13] = species: Bos taurus; assay: Induction of oligomerization of compound-ligated activated form of calf brain tubulin assessed as tubulin-tubulin interaction causing aggregation formation at 55 uM incubated for 30 mins in presence of GTP and 1.5 mM Mg2+ by analytical ultracentrifugation; in short: as §7
Homo sapiens [14] = species: Homo sapiens; assay: Induction of oligomerization of compound modified microtubule (unknown origin) assessed as peloruside binding constant at 25 degreeC incubated for 30 mins followed by GTP addition and measured after 30 mins by HPLC analysis; conditions: time 1.0 hrs; in short: as §3
Bos taurus [15] = species: Bos taurus; assay: Induction of oligomerization of compound-ligated activated form of calf brain tubulin assessed as formation of double rings by measuring sedimentation coefficient at 55 uM incubated for 30 mins in presence of GDP and 3.31 mM Mg2+ by analytical ultracentrifugation; in short: as §6
Bos taurus [16] = species: Bos taurus; assay: Induction of oligomerization of compound-ligated activated form of calf brain tubulin assessed as formation of microtubule by measuring sedimentation coefficient at 55 uM incubated for 30 mins in presence of GDP and 3.31 mM Mg2+ by electron micrography analysis; in short: as §6
Bos taurus [17] = species: Bos taurus; assay: Induction of oligomerization of compound-ligated activated form of calf brain tubulin assessed as formation of tetramers by measuring sedimentation coefficient at 55 uM incubated for 30 mins in presence of GDP and 3.31 mM Mg2+ by analytical ultracentrifugation; in short: as §6
Bos taurus [18] = species: Bos taurus; assay: Induction of oligomerization of compound-ligated activated form of calf brain tubulin at 55 uM incubated for 30 mins in presence of 0.1 mM GTP and 0.028 mM Mg2+ by analytical ultracentrifugation
In short: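 Sedimentation velocity of 50 μM tubulin with 55 μM zampanolide or DMSO in PEDTA, 0.1 mM GTP, 1 mM total Mg2+ (0.028 mM free); 25 °C for 30 min, 40 000 rpm; c(S) fitted, corrected to water/20 °C.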

Bos taurus [19] = species: Bos taurus; assay: Induction of oligomerization calf brain tubulin assessed as formation of microtubule at 100 uM incubated for 30 mins in presence of GTP and 3 mM Mg2+ by electron micrography analysis

Question: What does the source list for `COc1ccc(-c2ccc(OC)c(=O)cc2)c(OC)c1OC`?
Answer: Activity (Bos taurus [1]): Active; Kb (Bos taurus [2]): 4.5 10^6/M; Activity (Bos taurus [3]): Active

Question: For `CC(=O)O[C@@]12CO[C@@H]1C[C@H](O)[C@@]1(C)C(=O)[C@H](O)C3=C(C)[C@@H](OC(=O)[C@H](O)[C@@H](NC(=O)OC(C)(C)C)c4ccccc4)C[C@@](O)([C@@H](OC(=O)c4ccccc4)[C@H]21)C3(C)C`, which Ratio (Homo sapiens [4]) is on record?
Answer: 1.02

Question: And the Ratio (Homo sapiens [5])?
Answer: 1.03

Question: For `CC[C@H](/C=C(/C)[C@@H]1C[C@@H](OC)C[C@H](O)C(C)(C)[C@@]2(O)O[C@@H](C[C@@H](OC)[C@H](O)C(=O)O1)C[C@@H](OC)[C@H]2O)CO`, which Kb (Homo sapiens [6]) is on record?
Answer: 4 10^6/M

Question: `CC1=C[C@H]2[C@@H](O)[C@H](C)[C@@H](O)[C@@H]2[C@H]2[C@@H]3C4=C5O[C@@](C)(CC[C@H](OC4=O)[C@@H]5C)[C@@H]3C[C@@H]12` was tested. Which Ratio (Bos taurus [7]) did it give?
Answer: 1.83

Question: What about the Ratio (Bos taurus [8]) of the same compound?
Answer: 0.02

Question: What about the Ratio (Homo sapiens [4]) of the same compound?
Answer: 1.03

Question: And the Ratio (Homo sapiens [5])?
Answer: 0.97

Question: For `C=C1C[C@H]2C/C=C/C(=O)C/C(C)=C\C=C\C(=O)O[C@@H](C=O)C/C(C)=C/[C@@H](C1)O2`, which Ratio (Bos taurus [7]) is on record?
Answer: 1.33

Question: And the Ratio (Bos taurus [8])?
Answer: 0.03

Question: And the Ratio (Homo sapiens [4])?
Answer: 0.95

Question: And the Ratio (Homo sapiens [5])?
Answer: 0.84

Question: `C=C1C[C@@H]2C/C=C/C(=O)C/C(C)=C\C=C\C(=O)O[C@H]([C@H](O)NC(=O)/C=C\C=C\C)C/C(C)=C/[C@H](C1)O2` was tested. Which S20,w (Bos taurus [9]) did it give?
Answer: 6 Svedberg

Question: And the Ratio (Bos taurus [7])?
Answer: 0.91

Question: What about the Activity (Bos taurus [10]) of the same compound?
Answer: inactive

Question: What about the Ratio (Bos taurus [8]) of the same compound?
Answer: 0.04

Question: What about the S20,w (Bos taurus [11]) of the same compound?
Answer: 9 Svedberg

Question: And the S20,w (Bos taurus [12])?
Answer: > 50 Svedberg

Question: What about the Activity (Bos taurus [13]) of the same compound?
Answer: inactive

Question: And the Kb (Homo sapiens [14])?
Answer: 3.1 10^6/M

Question: What about the S20,w (Bos taurus [15]) of the same compound?
Answer: 36 Svedberg

Question: What about the Ratio (Homo sapiens [4]) of the same compound?
Answer: 0.92

Question: And the S20,w (Bos taurus [16])?
Answer: > 50 Svedberg

Question: And the Ratio (Homo sapiens [5])?
Answer: 0.84

Question: And the S20,w (Bos taurus [17])?
Answer: 8 Svedberg

Question: What about the Activity (Bos taurus [18]) of the same compound?
Answer: inactive

Question: For `C/C(=C\c1csc(C)n1)[C@@H]1C[C@@H]2O[C@]2(C)CCC[C@H](C)[C@H](O)[C@@H](C)C(=O)C(C)(C)[C@@H](O)CC(=O)O1`, which Activity (Bos taurus [19]) is on record?
Answer: Active
